Source: PubChem
A selection: hits, their analogues and other compounds. The true share with any hit is near 1.1%.
FAS-TE inh: FAS thioesterase (human) inhibition; P49327; recombinant FAS-TE, OMFH fluorogenic substrate, fluorescence endpoint; inhibition, % at 15 µM; 360,000 tested, 0.67% active; AID 602261;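 active means compounds whose normalised, plate-corrected inhibition of enzyme fluorescence in the single-dose primary screen is 50% or more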;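 further: 0% = DMSO with enzyme and 100% = substrate without enzyme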
ABCB6 inh 2: blocks the human ABCB6 transporter; fluorescence ratio to DMSO, % at 10 µM; K562-ABCB6 porphyrin accumulation, flow cytometry, 1 h; hits give low values; Q9NP58; 360,000 tested, 0.19% active;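 active means fluorescence ratio to DMSO below 75%, the collection mean minus 3 SD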;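 further: signal is porphyrin accumulated inside mitochondria; 100% equals median channel fluorescence of DMSO control wells; lower ratio means ABCB6 inhibition with less porphyrin fluorescence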
hiPSC survival: hiPSC single-cell survival enhancement; ATPlite luminescence; 100% = ROCK inhibitor wells, 0% = DMSO; survival enhancement, % at 20 µM; 360,000 tested, 0.044% active; in the data active means survival enhancement above about 18%;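 further: cells exposed to compounds for 16 hours before the ATP read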
SENP1 inh: blocks the human SENP1 SUMO protease catalytic domain. 360,000 tested, 0.21% active. recombinant SENP1 catalytic domain, CyPet-SUMO1-YPet FRET cleavage. AID 624204. inhibition, % at 10 µM. Q9P0U3;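 active means inhibition at least 30% at 10 µM, raw YFP signal under a set limit, fluorescence ratio 0.5 to 1.5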;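 further: 0% = enzyme with DMSO and 100% = no enzyme wells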
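Material: hSENP1 catalytic domain, recombinant; medium: Tris pH 8 with BME, BSA, NP40 and catalase; compound: single concentration of 10 µM compound, 0.5% DMSO final; technique: FRET read of cyan and yellow fluorescence; timing: 50 min enzyme reaction, room temperature, light-protected; reagent: SFCypet-SUMO1-SFYpet substrate at 25 nM; control set: no-enzyme low, enzyme-DMSO high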
FAS-TE inh conf: FAS thioesterase (human) inhibition, confirmation | shares compounds with FAS-TE inh | recombinant FAS-TE, OMFH fluorogenic substrate, fluorescence | inhibition, % at 15 µM | 2,300 tested, 45% active | AID 624325;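 active means compounds inhibiting the enzyme by at least 50% at 15 µM in any one of the replicates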;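 further: 0% = enzyme with DMSO only and 100% = wells lacking enzyme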
* marks the source's active call; other numbers are inactive results; / = no result shown.

SMILES	FAS-TE inh	ABCB6 inh 2	hiPSC survival	SENP1 inh	FAS-TE inh conf
O=C(c1ccncc1)N(c1ccc2oc3c(c2c1)CCCC3)S(=O)(=O)c1ccc(F)cc1	64.7*	100.0	1.0	1.6	42.9
COC(=O)c1cc(NC(=S)NCc2ccc(Cl)cc2)cc(C(=O)OC)c1	50.9*	101.0	2.8	-1.5	36.5
CCOc1ccc(-n2c(SCc3ccc([N+](=O)[O-])cc3)nnc2-c2ccccc2)cc1	63.2*	96.0	1.5	0.6	55.9*
CCn1c(SCC(=O)Nc2ccc3c(c2)c2ccccc2n3CC)nnc1-c1ccco1	6.3	100.0	4.7	10.1	/
Cc1nn(-c2ccc([N+](=O)[O-])cc2)c2c1C(c1ccc(OC(F)F)cc1)N1C(=N2)C(=O)Nc2ccccc21 (stereo not drawn)	85.8*	97.0	1.4	-36.0	14.9
COC(=O)[C@@]1(Cc2ccc(OC)cc2)[C@H]2c3cc(C(=O)N4CCCC4)n(CCc4c[nH]c5ccccc45)c3C[C@H]2CN1C(=O)c1ccccc1	58.1*	97.0	-0.5	-2.0	23.4
O=C(NC(NC(=S)Nc1c(Cl)cccc1Cl)C(Cl)(Cl)Cl)c1cccc([N+](=O)[O-])c1 (stereo not drawn)	54.7*	98.0	-0.6	-1.1	7.0
Cc1cccn2c(=O)c3cc(C(=O)NC4CCCC4)c(=N)n(CCCN4CCOCC4)c3nc12	-2.8	102.0	-0.3	-21.2	/
Cc1ccc(S(=O)(=O)N2CCN(C(=O)COC(=O)c3cc([N+](=O)[O-])ccc3NCCO)CC2)c(C)c1	71.0*	100.0	2.8	-2.8	73.7*
COCCNC(=O)c1cccc(Nc2nc(-c3ccccc3)c3cc(Cl)ccc3n2)c1	36.6	91.0	11.1	-34.7	/
O=C(C[C@H]1C[C@H](C(=O)N2CCCCC2)[C@@]2(CCc3ccccc3)c3[nH]c4ccc(Cl)cc4c3CCN2C1=O)NCc1cccc(C(F)(F)F)c1	36.0	99.0	-2.1	-2.5	/
Cc1nn(-c2ccccc2)c(N2CCCC2)c1/C=N/Nc1ccc(S(=O)(=O)Nc2ccccc2)cc1[N+](=O)[O-]	52.7*	92.0	-2.9	3.6	4.8
Cc1ccc2nccc(C(=O)N3CCCC(Nc4ccc(C)c(C)c4)C3)c2c1 (stereo not drawn)	1.4	95.0	-0.3	1.7	/
COc1cc2c(cc1OC)CN(C(=O)c1ccc(Cl)c(S(=O)(=O)N3CCCC3)c1)CC2	5.9	83.0	-0.4	0.3	/
O=C(Cc1ccc(S(=O)(=O)N2CCOCC2)s1)N1CCN(S(=O)(=O)c2cccc([N+](=O)[O-])c2)CC1	37.4	99.0	0.6	-4.2	/
COc1cc(OC)c(N(C)S(=O)(=O)c2cccc(C(=O)Nc3nccs3)c2)cc1Cl	66.0*	95.0	-1.1	2.8	14.3
O=C(CSc1nc2ccccc2n1S(=O)(=O)c1cccc([N+](=O)[O-])c1)NCCc1ccccc1	76.1*	90.0	1.0	2.9	69.1*
CCOC(=O)c1cc(CC)sc1NC(=O)c1cc([N+](=O)[O-])ccc1N1CCOCC1	61.1*	96.0	-1.3	1.3	20.8
Cc1ccc(S(=O)(=O)N2[C@@H](c3ccc(C(C)(C)C)cc3)C(C(=O)O)=CC[C@H]2c2ccc(C(C)C)cc2)cc1	76.5*	92.0	1.1	0.8	25.1
O=S(=O)(NCC1CCCO1)c1cc(Cl)ccc1Cl (stereo not drawn)	-3.9	103.0	0.1	2.9	/
CCN1CCN(c2cc(C)c3cc(NC(=S)N4CCCC(C)C4)ccc3n2)CC1 (stereo not drawn)	-0.8	97.0	-0.7	-36.0	/
O=C1OCCN1C(=O)[C@H]1[C@H](c2ccc([N+](=O)[O-])cc2)C(c2cccc(Cl)c2)=NN1c1ccc(Br)cc1	86.6*	97.0	-1.1	-6.3	6.2
COc1ccc(-c2csc3nc(-c4ccccc4OC)oc(=O)c23)cc1	62.8*	90.0	0.6	3.0	42.3
COc1ccc(S(=O)(=O)N(CC(=O)NCc2ccncc2)c2cc(C)cc(C)c2)cc1OC	-7.1	89.0	-0.2	-0.9	/
CC(=O)c1ccc(N2CCN(S(=O)(=O)c3ccc(-c4cnc(C5CC5)o4)cc3)CC2)cc1	57.1*	102.0	1.8	1.2	42.8*
Cc1cccc(C)c1N1CCN(C(c2ccnc3ccccc23)c2nnnn2-c2ccc3c(c2)OCCO3)CC1 (stereo not drawn)	79.4*	87.0	0.3	1.8	2.1
COc1cccc(CN2CCNC(=O)C2CC(=O)N(C)C2CCOCC2)c1OC (stereo not drawn)	0.3	103.0	-0.5	-4.4	/
CCNC(=O)C1(C)CCCN(C(=O)c2ccc(F)c(C)c2)C1 (stereo not drawn)	-3.6	90.0	-2.3	-0.3	/
COc1ccc(N2C(=O)NC3CC2(C)Oc2ccc(Br)cc23)cc1OC (stereo not drawn)	59.1*	191.0	-0.4	0.7	74.1*
